Measured values taken from ChEMBL document CHEMBL4699548, “Ultrasound assisted synthesis of tetrazole based pyrazolines and isoxazolines as potent anticancer agents via inhibition of tubulin polymerization” (Bioorg Med Chem Lett, 2020).
Active and inactive are the calls of the source. The rule behind the calls is not given here.

Legend:
MCF7 = experiment: Cytotoxicity against human MCF7 cells assessed as reduction in cell viability by MTT assay; format: functional, cell-based
A549 = experiment: Cytotoxicity against human A549 cells assessed as reduction in cell viability by MTT assay; format: functional, cell-based
HepG2 = experiment: Cytotoxicity against human HepG2 cells assessed as reduction in cell viability by MTT assay; format: functional, cell-based
Tubulin (Homo sapiens) [1] = molecular target: T1, Tubulin (Homo sapiens) (UniProt P68371+Q9H4B7+P0DPH7+P68366+Q13509+Q71U36+P04350+Q3ZCM7+P07437+P68363+Q9BQE3+Q6PEY2+Q13885+Q9BVA1+Q9BUF5); experiment: Inhibition of tubulin polymerization in human A549 cells assessed as decrease in polymerized fraction of tubulin content at 1 uM after 48 hrs by Western blot analysis relative to control; format: cell-based
Outline: (§1)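 A549 cells exposed to test agents at 1 μM for 48 h. Combretastatin A-4 (1 μM) run in parallel as positive control and DMSO as negative control. Soluble and polymerized tubulin fractions were collected separately and tubulin levels in each were detected by western blot.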

Tubulin (Homo sapiens) [2] = molecular target: T1, Tubulin (Homo sapiens); experiment: Inhibition of tubulin polymerization in human A549 cells assessed as increase in soluble fraction of tubulin at 1 uM measured after 48 hrs by western blot analysis; format: cell-based; outline: as §1
Tubulin = experiment: Inhibition of tubulin polymerization in human A549 cells assessed as decrease in polymerized fraction of tubulin content after 48 hrs by western blot analysis; format: cell-based
Outline: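 A549 cells exposed to test agents at 1 μM for 48 h. Soluble and polymerized tubulin fractions were collected separately and tubulin levels in each were detected by western blot.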

SMILES | IC50 (MCF7) [µM] | IC50 (A549) [µM] | IC50 (HepG2) [µM] | inhibition (Tubulin (Homo sapiens) [1]) [%] | inhibition (Tubulin (Homo sapiens) [2]) | IC50 (Tubulin) [µM]
COc1cc(C2=NOC(c3cccc(O)c3)C2)ccc1OCc1nnn[nH]1 (configuration not stated) | 6.25 | 25 | 1.56 | – | – | –
COc1cc(C2=NNC(c3ccccc3)C2)ccc1OCc1nnn[nH]1 (configuration not stated) | 3.16 | 2.98 | 3.15 | – | – | –
COc1ccc(/C=C\c2cc(OC)c(OC)c(OC)c2)cc1O [COMBRETASTATIN A4] | 0.04 | 0.05 | 0.009 | – | – | –
COc1ccc(C2CC(c3ccc(OCc4nnn[nH]4)c(OC)c3)=NN2)cc1OC (configuration not stated) | 2.94 | 2.82 | 3.06 | – | – | –
COc1cc(C2=NOC(c3ccc(C)cc3)C2)ccc1OCc1nnn[nH]1 (configuration not stated) | 12.5 | 0.78 | 6.25 | – | – | –
COc1cc(C2=NNC(c3ccc(C)cc3)C2)ccc1OCc1nnn[nH]1 (configuration not stated) | 1.76 | 0.99 | 1.08 | – | – | –
COc1cc(C2=NOC(c3ccc(O)cc3)C2)ccc1OCc1nnn[nH]1 (configuration not stated) | 25 | 3.12 | 6.25 | – | – | –
COc1ccc(C2CC(c3ccc(OCc4nnn[nH]4)c(OC)c3)=NO2)cc1OC (configuration not stated) | 25 | 12.5 | 3.12 | – | – | –
COc1cc(C2=NNC(c3cccc(O)c3)C2)ccc1OCc1nnn[nH]1 (configuration not stated) | 2.16 | 2.24 | 2.88 | – | – | –
COc1cc(C2=NNC(c3ccc(Cl)cc3)C2)ccc1OCc1nnn[nH]1 (configuration not stated) | 1.04 | 1.11 | 0.96 | 62.6 | Active | 2.94
COc1cc(C2=NOC(c3ccccc3)C2)ccc1OCc1nnn[nH]1 (configuration not stated) | 12.5 | 6.25 | 6.25 | – | – | –
COc1cc(C2=NNC(c3ccc(O)cc3)C2)ccc1OCc1nnn[nH]1 (configuration not stated) | 1.94 | 1.16 | 2.02 | – | – | –
COc1ccc(C2CC(c3ccc(OCc4nnn[nH]4)c(OC)c3)=NN2)cc1 (configuration not stated) | 3.1 | 3.12 | 2.98 | – | – | –
COc1cc(C2=NOC(c3ccc(Cl)cc3)C2)ccc1OCc1nnn[nH]1 (configuration not stated) | 6.25 | 6.25 | 12.5 | – | – | –
COc1cc(C2=NNC(c3ccc(F)cc3)C2)ccc1OCc1nnn[nH]1 (configuration not stated) | 0.92 | 0.94 | 0.85 | 65.4 | Active | 2.16
COc1ccc(C2CC(c3ccc(OCc4nnn[nH]4)c(OC)c3)=NO2)cc1 (configuration not stated) | 12.5 | 6.25 | 12.5 | – | – | –
COc1cc(C2=NOC(c3ccc(F)cc3)C2)ccc1OCc1nnn[nH]1 (configuration not stated) | 3.12 | 3.12 | 3.12 | – | – | –
